Measured values from the RNAGym collection of RNA variant scans (doi:10.1002/anie.201605470).

B1: Osa-1-4 twister ribozyme (parent)
chain: CCGCCUAACACUGCCAAUGCCGGUCCCAAGCCCGGAUAAAAGUGGAGGGGGCGG

Variants of: B1
Test: self-cleavage, relative activity (ratio to wild type); higher = more cleavage; co-transcriptional
Procedure, shortened: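 A DNA template was synthesised for a 54-nucleotide twister ribozyme from Oryza sativa, with 97 % wild-type base and 1 % of each other base at each of the 48 positions downstream of the cleavage site. The ribozyme cleaved itself co-transcriptionally during 2 h of in vitro transcription at 37 °C. Reverse transcription with a template-switching oligonucleotide, PCR amplification and deep sequencing followed, and cleavage status came from reads with or without upstream sequence. Relative activity is the fraction cleaved normalised to wild type.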

Variant	self-cleavage
CCGCCUGACACUGCCAAUGCCGGUCCCAAACCCGGAUAAAAGUGGAGGGGGCGG [A7G G30A]	0.04
CCGCCUGACACUGCCAAUGCCGGUCCCAACCCCGGAUAAAAGUGGAGGGGGCGG [A7G G30C]	0.03
CCGCCUGACACUGCCAAUGCCGGUCCCAAUCCCGGAUAAAAGUGGAGGGGGCGG [A7G G30U]	0.05
CCGCCUGACACUGCCAAUGCCGGUCCCAAGCCCGGAUAAAAGUGGAGGGGGCGG [A7G]	0.49
CCGCCUGACACUGCCAAUGCCGGUCGCAAGCCCGGAUAAAAGUGGAGGGGGCGG [A7G C26G]	0.19
CCGCCUGACACUGCCAAUGCCGGUCUCAAGCCCGGAUAAAAGUGGAGGGGGCGG [A7G C26U]	0.13
CCGCCUGACACUGCCAAUGCCGGUCACAAGCCCGGAUAAAAGUGGAGGGGGCGG [A7G C26A]	0.04
CCGCCUCACACUGCCAAAGCCGGUCCCAAGCCCGGAUAAAAGUGGAGGGGGCGG [A7C U18A]	0.04
CCGCCUCACACUGCCAACGCCGGUCCCAAGCCCGGAUAAAAGUGGAGGGGGCGG [A7C U18C]	0.06
CCGCCUCACACUGCCAAGGCCGGUCCCAAGCCCGGAUAAAAGUGGAGGGGGCGG [A7C U18G]	0.08
CCGCCUCACACUGCCAAUGCCGGUCCCAAGCCCGGAGAAAAGUGGAGGGGGCGG [A7C U37G]	0.07
CCGCCUCACACUGCCAAUGCCGGUCCCAAGCCCGGACAAAAGUGGAGGGGGCGG [A7C U37C]	0.06
CCGCCUCACACUGCCAAUGCCGGUCCCAAGCCCGGAAAAAAGUGGAGGGGGCGG [A7C U37A]	0.02
CCGCCUGACACUGCCAAUGCCGGUCCCAAGUCCGGAUAAAAGUGGAGGGGGCGG [A7G C31U]	0.09
CCGCCUGACACUGCCAAUGCCGGUCCCAAGACCGGAUAAAAGUGGAGGGGGCGG [A7G C31A]	0.03
CCGCCUGACACUGCCAAUGCCGGUCCCAAGGCCGGAUAAAAGUGGAGGGGGCGG [A7G C31G]	0.14
CCGCCUGACACUGCCAAUGCCGGUCCCAAGCCCGGAUAAAAGUGGAGGCGGCGG [A7G G49C]	0.05
CCGCCUGACACUGCCAAUGCCGGUCCCAAGCCCGGAUAAAAGUGGAGGAGGCGG [A7G G49A]	0.07
CCGCCUGACACUGCCAAUGCCGGUCCCAAGCCCGGAUAAAAGUGGAGGUGGCGG [A7G G49U]	0.05
CCGCCUGACACUGCCAAUGCCGGUGCCAAGCCCGGAUAAAAGUGGAGGGGGCGG [A7G C25G]	0.06
CCGCCUGACACUGCCAAUGCCGGUACCAAGCCCGGAUAAAAGUGGAGGGGGCGG [A7G C25A]	0.05
CCGCCUGACACUGCCAAUGCCGGUUCCAAGCCCGGAUAAAAGUGGAGGGGGCGG [A7G C25U]	0.17
CCGCCUGAGACUGCCAAUGCCGGUCCCAAGCCCGGAUAAAAGUGGAGGGGGCGG [A7G C9G]	0.29
CCGCCUGAAACUGCCAAUGCCGGUCCCAAGCCCGGAUAAAAGUGGAGGGGGCGG [A7G C9A]	0.11
CCGCCUGAUACUGCCAAUGCCGGUCCCAAGCCCGGAUAAAAGUGGAGGGGGCGG [A7G C9U]	0.19

Variant	self-cleavage
CCGCCUGACACUGCCAAUGGCGGUCCCAAGCCCGGAUAAAAGUGGAGGGGGCGG [A7G C20G]	0.11
CCGCCUGACACUGCCAAUGUCGGUCCCAAGCCCGGAUAAAAGUGGAGGGGGCGG [A7G C20U]	0.43
CCGCCUGACACUGCCAAUGACGGUCCCAAGCCCGGAUAAAAGUGGAGGGGGCGG [A7G C20A]	0.5
CCGCCUCACACUGCCAAUGCCGGCCCCAAGCCCGGAUAAAAGUGGAGGGGGCGG [A7C U24C]	0.03
CCGCCUCACACUGCCAAUGCCGGACCCAAGCCCGGAUAAAAGUGGAGGGGGCGG [A7C U24A]	0.04
CCGCCUCACACUGCCAAUGCCGGGCCCAAGCCCGGAUAAAAGUGGAGGGGGCGG [A7C U24G]	0.01
CCGCCUGACACUGCCAAUGCCGAUCCCAAGCCCGGAUAAAAGUGGAGGGGGCGG [A7G G23A]	0.14
CCGCCUGACACUGCCAAUGCCGUUCCCAAGCCCGGAUAAAAGUGGAGGGGGCGG [A7G G23U]	0.04
CCGCCUGACACUGCCAAUGCCGCUCCCAAGCCCGGAUAAAAGUGGAGGGGGCGG [A7G G23C]	0.06
CCGCCUGACACUGCCAAUGCCGGUCCCAAGCCCGGAUAAAAGUGCAGGGGGCGG [A7G G45C]	0.04
CCGCCUGACACUGCCAAUGCCGGUCCCAAGCCCGGAUAAAAGUGAAGGGGGCGG [A7G G45A]	0.08
CCGCCUGACACUGCCAAUGCCGGUCCCAAGCCCGGAUAAAAGUGUAGGGGGCGG [A7G G45U]	0.05
CCGCCUGACACUGCCAAUGCCGGUCCCAAGCCUGGAUAAAAGUGGAGGGGGCGG [A7G C33U]	0.13
CCGCCUGACACUGCCAAUGCCGGUCCCAAGCCAGGAUAAAAGUGGAGGGGGCGG [A7G C33A]	0.07
CCGCCUGACACUGCCAAUGCCGGUCCCAAGCCGGGAUAAAAGUGGAGGGGGCGG [A7G C33G]	0.03
CCGCCUGACACUGCCAAUGCCGGUCCCAAGCCCGGAUAAAAGUAGAGGGGGCGG [A7G G44A]	0.13
CCGCCUGACACUGCCAAUGCCGGUCCCAAGCCCGGAUAAAAGUUGAGGGGGCGG [A7G G44U]	0.15
CCGCCUGACACUGCCAAUGCCGGUCCCAAGCCCGGAUAAAAGUCGAGGGGGCGG [A7G G44C]	0.21
CCGCCUGCCACUGCCAAUGCCGGUCCCAAGCCCGGAUAAAAGUGGAGGGGGCGG [A7G A8C]	0.1
CCGCCUGUCACUGCCAAUGCCGGUCCCAAGCCCGGAUAAAAGUGGAGGGGGCGG [A7G A8U]	0.1
CCGCCUGGCACUGCCAAUGCCGGUCCCAAGCCCGGAUAAAAGUGGAGGGGGCGG [A7G A8G]	0.28
CCGCCUGACACUGCCAAUGCCGGUCCCAAGCCCGGAUAAAAGUGGAGAGGGCGG [A7G G48A]	0.06
CCGCCUGACACUGCCAAUGCCGGUCCCAAGCCCGGAUAAAAGUGGAGUGGGCGG [A7G G48U]	0.05
CCGCCUGACACUGCCAAUGCCGGUCCCAAGCCCGGAUAAAAGUGGAGCGGGCGG [A7G G48C]	0.05
CCGCCUGACACUGCCAAUGCCGGUCCCAAGCACGGAUAAAAGUGGAGGGGGCGG [A7G C32A]	0.05

Variant	self-cleavage
CCGCCUGACACUGCCAAUGCCGGUCCCAAGCUCGGAUAAAAGUGGAGGGGGCGG [A7G C32U]	0.08
CCGCCUGACACUGCCAAUGCCGGUCCCAAGCGCGGAUAAAAGUGGAGGGGGCGG [A7G C32G]	0.09
CCGCCUGACACUGCCAAUGCCGGUCCCAAGCCCGGAUAAAAGUGGAGGGGGUGG [A7G C52U]	0.55
CCGCCUGACACUGCCAAUGCCGGUCCCAAGCCCGGAUAAAAGUGGAGGGGGGGG [A7G C52G]	0.32
CCGCCUGACACUGCCAAUGCCGGUCCCAAGCCCGGAUAAAAGUGGAGGGGGAGG [A7G C52A]	0.29
CCGCCUGACAUUGCCAAUGCCGGUCCCAAGCCCGGAUAAAAGUGGAGGGGGCGG [A7G C11U]	0.15
CCGCCUGACAAUGCCAAUGCCGGUCCCAAGCCCGGAUAAAAGUGGAGGGGGCGG [A7G C11A]	0.13
CCGCCUGACAGUGCCAAUGCCGGUCCCAAGCCCGGAUAAAAGUGGAGGGGGCGG [A7G C11G]	0.1
CCGCCUGACACUGCCAAUCCCGGUCCCAAGCCCGGAUAAAAGUGGAGGGGGCGG [A7G G19C]	0.06
CCGCCUGACACUGCCAAUUCCGGUCCCAAGCCCGGAUAAAAGUGGAGGGGGCGG [A7G G19U]	0.07
CCGCCUGACACUGCCAAUACCGGUCCCAAGCCCGGAUAAAAGUGGAGGGGGCGG [A7G G19A]	0.15
CCGCCUGACACUGCCAAUGCCGGUCCCAAGCCCGGAUAAAAGUGGACGGGGCGG [A7G G47C]	0.05
CCGCCUGACACUGCCAAUGCCGGUCCCAAGCCCGGAUAAAAGUGGAUGGGGCGG [A7G G47U]	0.07
CCGCCUGACACUGCCAAUGCCGGUCCCAAGCCCGGAUAAAAGUGGAAGGGGCGG [A7G G47A]	0.08
CCGCCUGACACUGCCAAUGCUGGUCCCAAGCCCGGAUAAAAGUGGAGGGGGCGG [A7G C21U]	0.23
CCGCCUGACACUGCCAAUGCAGGUCCCAAGCCCGGAUAAAAGUGGAGGGGGCGG [A7G C21A]	0.1
CCGCCUGACACUGCCAAUGCGGGUCCCAAGCCCGGAUAAAAGUGGAGGGGGCGG [A7G C21G]	0.03
CCGCCUGACACUGGCAAUGCCGGUCCCAAGCCCGGAUAAAAGUGGAGGGGGCGG [A7G C14G]	0.32
CCGCCUGACACUGUCAAUGCCGGUCCCAAGCCCGGAUAAAAGUGGAGGGGGCGG [A7G C14U]	0.1
CCGCCUGACACUGACAAUGCCGGUCCCAAGCCCGGAUAAAAGUGGAGGGGGCGG [A7G C14A]	0.04
CCGCCUGACACUGCCAAUGCCGGUCCCAAGCCCUGAUAAAAGUGGAGGGGGCGG [A7G G34U]	0.12
CCGCCUGACACUGCCAAUGCCGGUCCCAAGCCCCGAUAAAAGUGGAGGGGGCGG [A7G G34C]	0.14
CCGCCUGACACUGCCAAUGCCGGUCCCAAGCCCAGAUAAAAGUGGAGGGGGCGG [A7G G34A]	0.21
CCGCCUGACACUGCCAAUGCCGGUCCCAAGCCCGGAUAAAAGUGGAGGGAGCGG [A7G G50A]	0.17
CCGCCUGACACUGCCAAUGCCGGUCCCAAGCCCGGAUAAAAGUGGAGGGCGCGG [A7G G50C]	0.16

Variant	self-cleavage
CCGCCUGACACUGCCAAUGCCGGUCCCAAGCCCGGAUAAAAGUGGAGGGUGCGG [A7G G50U]	0.16
CCGCCUCACACUGCCAAUGCCGGUCCCAAGCCCGGAUAAAAGAGGAGGGGGCGG [A7C U43A]	0.06
CCGCCUCACACUGCCAAUGCCGGUCCCAAGCCCGGAUAAAAGGGGAGGGGGCGG [A7C U43G]	0.06
CCGCCUCACACUGCCAAUGCCGGUCCCAAGCCCGGAUAAAAGCGGAGGGGGCGG [A7C U43C]	0.04
CCGCCUGACACUGCCAAUGCCGGUCCCAAGCCCGGAUAAAAUUGGAGGGGGCGG [A7G G42U]	0.05
CCGCCUGACACUGCCAAUGCCGGUCCCAAGCCCGGAUAAAAAUGGAGGGGGCGG [A7G G42A]	0.13
CCGCCUGACACUGCCAAUGCCGGUCCCAAGCCCGGAUAAAACUGGAGGGGGCGG [A7G G42C]	0.08
CCGCCUGACACUGCUAAUGCCGGUCCCAAGCCCGGAUAAAAGUGGAGGGGGCGG [A7G C15U]	0.09
CCGCCUGACACUGCGAAUGCCGGUCCCAAGCCCGGAUAAAAGUGGAGGGGGCGG [A7G C15G]	0.27
CCGCCUGACACUGCAAAUGCCGGUCCCAAGCCCGGAUAAAAGUGGAGGGGGCGG [A7G C15A]	0.12
CCGCCUGACACUGCCAAUGCCCGUCCCAAGCCCGGAUAAAAGUGGAGGGGGCGG [A7G G22C]	0.08
CCGCCUGACACUGCCAAUGCCAGUCCCAAGCCCGGAUAAAAGUGGAGGGGGCGG [A7G G22A]	0.18
CCGCCUGACACUGCCAAUGCCUGUCCCAAGCCCGGAUAAAAGUGGAGGGGGCGG [A7G G22U]	0.1
CCGCCUGACACUACCAAUGCCGGUCCCAAGCCCGGAUAAAAGUGGAGGGGGCGG [A7G G13A]	0.06
CCGCCUGACACUCCCAAUGCCGGUCCCAAGCCCGGAUAAAAGUGGAGGGGGCGG [A7G G13C]	0.03
CCGCCUGACACUUCCAAUGCCGGUCCCAAGCCCGGAUAAAAGUGGAGGGGGCGG [A7G G13U]	0.02
CCGCCUGACACUGCCAAUGCCGGUCCUAAGCCCGGAUAAAAGUGGAGGGGGCGG [A7G C27U]	0.1
CCGCCUGACACUGCCAAUGCCGGUCCGAAGCCCGGAUAAAAGUGGAGGGGGCGG [A7G C27G]	0.07
CCGCCUGACACUGCCAAUGCCGGUCCAAAGCCCGGAUAAAAGUGGAGGGGGCGG [A7G C27A]	0.07
CCGCCUGACACUGCCAAUGCCGGUCCCAAGCCCGUAUAAAAGUGGAGGGGGCGG [A7G G35U]	0.2
CCGCCUGACACUGCCAAUGCCGGUCCCAAGCCCGAAUAAAAGUGGAGGGGGCGG [A7G G35A]	0.31
CCGCCUGACACUGCCAAUGCCGGUCCCAAGCCCGCAUAAAAGUGGAGGGGGCGG [A7G G35C]	0.1
